Data reported in PubChem BioAssay.
Records with an inconclusive call do not appear.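 How the source made its calls, unless noted: active means cell viability at or below a set limit in both duplicate runs, the limit being the all-compound median minus 4 SD (cut at about 23% in these data, passing the limit was not always enough); inconclusive means no clear call, values can overlap the other calls; inactive means the rest.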

Columns and labels:
[1] = S. cerevisiae growth inhibition in permissive medium (OD615), pilot counter-assay for S. cerevisiae lifespan shortening project, permissive growth control (AID 705;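 active means growth inhibition above 25% in both replicates, a cutoff set 3 SD above the mean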); conditions: OD615, 24 h, at 10 µM, hits give high values
In short: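 Material: engineered DeaD yeast; Compound: one dose 10 µM, DMSO 0.25% final; Detection: absorbance (optical density) at 615 nm; Buffer or medium: permissive raffinose/galactose medium; Timing: 24 h exposure, 30 °C.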

[2] = S. cerevisiae growth inhibition in restrictive medium, OD615, pilot screen, restrictive growth control, yeast lifespan reduction project (AID 706;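 active means growth inhibition above a set limit, 3 SD over mean compound inhibition, in both replicates, cut at about 43% in these data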;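 further: modified DeaD lifespan yeast strain shifted to restrictive glucose medium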); conditions: OD615, 48 h, at 10 µM, hits give high values
In short: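 Buffer or medium: restrictive glucose medium (CSMM-D); test system: modified S. cerevisiae; doses: single dose of 10 µM compound final, 0.25% DMSO; schedule: 48 h compound exposure at 30 °C; detection: absorbance (optical density) measured at 615 nm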

[3] = doxorubicin toxicity protection in MRP-1 cells – H69AR cells, CellTiter-Glo, duplicate, MRP-1 activator project, pilot screen (AID 807;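 active means viability increase at or above a cutoff of the median across tested compounds plus 3 SD, cut at about 8.5% in these data, passing the limit was not always enough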;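 further: compound pretreatment 18-22 h then 72 h combined with doxorubicin; 0% = doxorubicin alone and 100% = vehicle without doxorubicin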); conditions: H69AR viability with doxorubicin, CellTiter-Glo luminescence; at 10 µM; hits give high values
[4] = viability of HCT116 without oncogenic beta-catenin – human colon tumor cells, pilot screen (AID 823); conditions: HCT116 beta-catenin knockout viability, CellTiter-Glo, 60 h; at 10 µM; hits give low values;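 further: 0% = wells killed by 20 µM Hyamine and 100% = untreated DMSO cell wells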
[5] = viability of PTEN-null HCT116 cells – cell-based, HCT116 clonal line, CellTiter-Glo, pilot screen (AID 824;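 active means viability at or below 27.92% in each of two runs, the all-compound median minus 4 SD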;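 further: 0% = 20 µM Hyamine control and 100% = vehicle cell control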); conditions: HCT116 PTEN-deleted viability, 60 h, at 10 µM, hits give low values
[6] = RAM pathway blockade in budding yeast – dse1pr::URA3 reporter, 5-FOA selection, pilot screen (AID 869;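 active means inhibition over a set limit, the all-compound mean plus 3 SD, in both replicate runs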;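 further: 0% = DMSO wells with no growth and 100% = 10 µM 1-NA-PP1 with full growth; RAM network block rescues cells from 5-FOA so hits raise OD615 growth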); conditions: S. cerevisiae dse1pr::URA3 5-FOA growth, OD615, 2 d; at 10 µM; hits give high values; strain carries analog-sensitive mutant Cbk1 kinase
[7] = RAM signaling pathway blockade in yeast – S. cerevisiae, Pdr1DBD-CYC8 efflux-inhibited sensitized strain, primary screen (AID 1298;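 active means RAM network inhibition above 8.4% in each of two replicates, 3 SD over the compound average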;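 further: 0% = DMSO untreated cells without growth and 100% = 10 µM 1-NA-PP1 full growth; higher means more yeast growth rescued from 5-FOA killing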); conditions: S. cerevisiae cbk1-as DSE1-URA3 strain, 5-FOA growth OD615, 2 d; at 50 µM; hits give high values

O=C(NCCCN1CCN(c2ccccc2F)CC1)C1CCC(=O)N1C1CCCC1 (stereo not given)
inactive: growth inhibition [1] -13% | growth inhibition [2] -1.25% | viability increase [3] -2.46% | viability [4] 102% | viability [5] 93.6% | inhibition [6] 1.08% | RAM network inhibition [7] 5.85%

CCOC(=O)c1nn(-c2ccc3c(c2)CCN3C(C)=O)cc1O
inactive: growth inhibition [1] -3.56% | growth inhibition [2] -5.95% | viability increase [3] -1.4% | viability [4] 101% | viability [5] 92.7% | inhibition [6] 0.375% | RAM network inhibition [7] 3.05%

Cc1ccc(C(=O)NCCn2cc(SCC(=O)Nc3nnc(C)s3)c3ccccc32)cc1
inactive: growth inhibition [1] 5.58% | growth inhibition [2] 24.1% | viability increase [3] 2.91% | viability [4] 62.5% | viability [5] 81.3% | inhibition [6] 1.07% | RAM network inhibition [7] 0.63%

CN(CCc1ccccn1)C(=O)Nc1ccc(F)cc1
inactive: growth inhibition [1] -7.65% | growth inhibition [2] -14.7% | viability increase [3] -1.63% | viability [4] 108% | viability [5] 98% | inhibition [6] 0.71% | RAM network inhibition [7] 5.39%

CCOC(=O)N1CCN(C(=O)Cn2ncc3ccccc32)CC1
inactive: growth inhibition [1] -14.3% | growth inhibition [2] -4.71% | viability increase [3] -1.62% | viability [4] 105% | viability [5] 89.4% | inhibition [6] 3.38% | RAM network inhibition [7] 2.51%

CC1CCc2nn(CC(=O)NCCCN3CCCCC3)cc2C1 (stereo not given)
inactive: growth inhibition [1] -15.9% | growth inhibition [2] -10.3% | viability increase [3] -2.34% | viability [4] 105% | viability [5] 96.7% | inhibition [6] 1.18% | RAM network inhibition [7] 3.77%

Cc1ccc(NC(=O)NCCN2C(=O)C3C4C=CC(C4)C3C2=O)cc1 (stereo not given)
inactive: growth inhibition [1] -8.32% | growth inhibition [2] 10.9% | viability increase [3] -0.07% | viability [4] 98% | viability [5] 102% | inhibition [6] 0.865% | RAM network inhibition [7] 1.04%

Cc1ccsc1C1NC(=O)c2c(sc3c2CCN(C)C3)N1 (stereo not given)
inactive: growth inhibition [1] -1.86% | growth inhibition [2] 1.39% | viability increase [3] -1.41% | viability [4] 97.5% | viability [5] 98.6% | inhibition [6] 1.37% | RAM network inhibition [7] -0.83%

CC(=O)NCC(=O)OCC(=O)c1ccc(C)c(C)c1
inactive: growth inhibition [1] -7.93% | growth inhibition [2] -2.07% | viability increase [3] -1.39% | viability [4] 88.8% | viability [5] 95.1% | inhibition [6] 0.75% | RAM network inhibition [7] -0.41%

Cc1nc(SCC(=O)NCc2ccco2)c2oc3ccccc3c2n1
inactive: growth inhibition [1] -0.535% | growth inhibition [2] 1.3% | viability increase [3] -2.69% | viability [4] 95.2% | viability [5] 94% | inhibition [6] 0.86% | RAM network inhibition [7] 2.53%

CC(=O)Nc1cc2c(cc1C(=O)c1ccccc1)OCCO2
inactive: growth inhibition [1] -3.76% | growth inhibition [2] 7.87% | viability increase [3] -0.99% | viability [4] 95.2% | viability [5] 92.9% | inhibition [6] 1.35% | RAM network inhibition [7] 0.89%

COc1ccc(CN2CCCCC2C(=O)Nc2ccc(OC)c(OC)c2)cc1OC (stereo not given)
inactive: growth inhibition [1] -10.9% | growth inhibition [2] -12.6% | viability increase [3] -1.88% | viability [4] 95.8% | viability [5] 93.3% | inhibition [6] 0.01% | RAM network inhibition [7] 0.21%

CCN(CC)C(=O)Nc1cnc2ccccc2c1
inactive: growth inhibition [1] -17.2% | growth inhibition [2] -8.12% | viability increase [3] -2.72% | viability [4] 93.5% | viability [5] 96.4% | inhibition [6] 0.115% | RAM network inhibition [7] 5.38%

CC(C)(Oc1ccc(Cl)cc1)C(=O)Nc1cccnc1
inactive: growth inhibition [1] -4.86% | growth inhibition [2] -6.65% | viability increase [3] -3.43% | viability [4] 92.6% | viability [5] 83.1% | inhibition [6] 0.405% | RAM network inhibition [7] 1.94%

O=C(CCNS(=O)(=O)c1cccc2nsnc12)NC1CCCc2ccccc21 (stereo not given)
inactive: growth inhibition [1] -9.18% | growth inhibition [2] -13.1% | viability increase [3] -4.33% | viability [4] 88.2% | viability [5] 90.3% | inhibition [6] 1.23% | RAM network inhibition [7] 0.26%

CC1CC=C2C(C#N)=C(N)C(C#N)(C#N)C(c3cccs3)C2C1 (stereo not given)
inactive: growth inhibition [1] -11% | growth inhibition [2] -6.39% | viability increase [3] -4.25% | viability [4] 85.5% | viability [5] 85.7% | inhibition [6] 2.66% | RAM network inhibition [7] 3.84%

CCN(CC)c1ccc(NS(=O)(=O)c2ccc3c(c2)oc(=O)n3C)c(C)c1
inactive: growth inhibition [1] -8.04% | growth inhibition [2] -10.8% | viability increase [3] -2.73% | viability [4] 83.2% | viability [5] 72.6% | inhibition [6] 1.33% | RAM network inhibition [7] -0.57%

CC(=O)c1c(N(C)C)ccnc1C(F)(F)F
inactive: growth inhibition [1] -3.09% | growth inhibition [2] 8.03% | viability increase [3] -2.95% | viability [4] 107% | viability [5] 95.4% | inhibition [6] 1.92% | RAM network inhibition [7] 0.62%

O=C(CSc1ccccc1)NCc1cccnc1
inactive: growth inhibition [1] -4.86% | growth inhibition [2] -3.68% | viability increase [3] -1.64% | viability [4] 99.5% | viability [5] 97% | inhibition [6] 0.995% | RAM network inhibition [7] 0.53%

CCCNC(=O)Cc1cc(=O)[nH]c(=O)[nH]1
inactive: growth inhibition [1] -14.4% | growth inhibition [2] -17.8% | viability increase [3] 0.56% | viability [4] 105% | viability [5] 101% | inhibition [6] 1.33% | RAM network inhibition [7] 1.73%

O=C(CC(c1ccccc1)c1ccccc1O)NCCN1CCOCC1 (stereo not given)
inactive: growth inhibition [1] 0.155% | growth inhibition [2] -2.5% | viability increase [3] -2.74% | viability [4] 102% | viability [5] 95.6% | inhibition [6] 3.25% | RAM network inhibition [7] 2.36%

CCOC(=O)C1CCN(C(=O)c2cc3c(-c4ccc(OC)c(OC)c4)nn(C)c3s2)CC1
inactive: growth inhibition [1] -7.02% | growth inhibition [2] -7.66% | viability increase [3] -2.04% | viability [4] 107% | viability [5] 98.9% | inhibition [6] 0.595% | RAM network inhibition [7] 5.7%

Cn1c(CNC(=O)C(C)(C)C)nc2ccccc21
inactive: growth inhibition [1] -11.4% | growth inhibition [2] -0.87% | viability increase [3] -3.97% | viability [4] 101% | viability [5] 93.1% | inhibition [6] 1.8% | RAM network inhibition [7] 2.73%

CC1CCc2nn(CC(=O)N3CCCCCC3)cc2C1 (stereo not given)
inactive: growth inhibition [1] -3.02% | growth inhibition [2] 1.8% | viability increase [3] -0.62% | viability [4] 100% | viability [5] 91.4% | inhibition [6] 1.23% | RAM network inhibition [7] 1.06%

Cc1ccc(Cn2nnc3c(=O)n(Cc4ccccc4C)cnc32)cc1
inactive: growth inhibition [1] 1.6% | growth inhibition [2] -5.54% | viability increase [3] -2.98% | viability [4] 92.7% | viability [5] 82.3% | inhibition [6] 1.68% | RAM network inhibition [7] 8.59%

CCCc1nc2c(o1)CC(CC(C)SCC)CC2=O (stereo not given)
inactive: growth inhibition [1] -7.34% | growth inhibition [2] -1.98% | viability increase [3] -0.4% | viability [4] 101% | viability [5] 98.8% | inhibition [6] 1.36% | RAM network inhibition [7] 5.75%

O=C(CN1CCOc2ccccc21)NCc1ccc(Cl)cc1
inactive: growth inhibition [1] -36.4% | growth inhibition [2] -1.02% | viability increase [3] -6.71% | viability [4] 90.8% | viability [5] 81.6% | inhibition [6] 0.665% | RAM network inhibition [7] -0.68%

CCC(CC)C(=O)NCCc1cc2ccc(C)c(C)c2[nH]c1=O
inactive: growth inhibition [1] -14.2% | growth inhibition [2] -21.4% | viability increase [3] -1.66% | viability [4] 103% | viability [5] 96.6% | inhibition [6] 1.66% | RAM network inhibition [7] 2.56%

COc1ccc(C(C)=O)cc1CSc1nnc(C)s1
inactive: growth inhibition [1] -9.51% | growth inhibition [2] -8.14% | viability increase [3] -2.37% | viability [4] 96.5% | viability [5] 96.8% | inhibition [6] -0.565% | RAM network inhibition [7] 0.11%

CN1C(=O)NC(c2ccccc2)C2=C1CN(Cc1ccco1)C2=O (stereo not given)
inactive: growth inhibition [1] -6.95% | growth inhibition [2] -14.4% | viability increase [3] -2.48% | viability [4] 90.4% | viability [5] 89.7% | inhibition [6] 1.47% | RAM network inhibition [7] 3%

O=C1c2oc3ccc(Cl)cc3c(=O)c2C(c2ccco2)N1CCN1CCOCC1 (stereo not given)
inactive: growth inhibition [1] -2.05% | growth inhibition [2] -4.56% | viability increase [3] -5.51% | viability [4] 89.6% | viability [5] 90.4% | inhibition [6] 0.415% | RAM network inhibition [7] -1.88%

CNC(=O)N(C1=NCC(C)(C)S1)c1ccc(F)c(Cl)c1
inactive: growth inhibition [1] -4.53% | growth inhibition [2] -16.6% | viability increase [3] -6.94% | viability [4] 40.4% | viability [5] 35.7% | inhibition [6] 1.26% | RAM network inhibition [7] 4.61%

O=C(CSc1nnc2scc(-c3ccccc3)n12)c1ccc2c(c1)OCCO2
inactive: growth inhibition [1] 1.86% | growth inhibition [2] 0.4% | viability increase [3] -2.27% | viability [4] 99.5% | viability [5] 93.1% | inhibition [6] 3.66% | RAM network inhibition [7] 7.73%

CCN1CCN(CC(=O)Nc2ccc(C)cc2C)C(=O)C1=O
inactive: growth inhibition [1] 2.74% | growth inhibition [2] -6.08% | viability increase [3] -0.23% | viability [4] 98% | viability [5] 97% | inhibition [6] 1.74% | RAM network inhibition [7] -0.71%

O=C(Cn1nc(Cc2cccnc2)c2ccccc2c1=O)N1CCN(c2ccccn2)CC1
inactive: growth inhibition [1] 4.64% | growth inhibition [2] 2.73% | viability increase [3] 0.48% | viability [4] 94.8% | viability [5] 100% | inhibition [6] 0.985% | RAM network inhibition [7] -0.56%
